Test results reported in ChEMBL document CHEMBL3407383, “Design, synthesis and biological profile of new inhibitors of multidrug resistance associated proteins carrying a polycyclic scaffold” (Eur J Med Chem, 2015).
Active and inactive are the calls of the source. The rule behind the calls is not given here.

Tests used:
[1] = Cell cycle arrest in human HL60R cells assessed as exit from mitosis at 10 uM after 24 hrs by propidium iodide staining-based flow cytometry; type: functional
Procedure, shortened: (§1)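 HL60R cells treated with compound plus 10 µM DXR for 24 and 48 h. Fixed in 70% ice-cold ethanol at -20 °C overnight, stained with PI 5 µg/mL plus DNase-free RNase A 10 µg/mL in PBS, 30 min at 37 °C in the dark. PI red fluorescence acquired on a linear scale at 600 nm by flow cytometry.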

HL60R [2] = assay: Induction of apoptosis in human HL60R cells assessed as nuclear fragmentation at 10 uM after 48 hrs by […] staining-based fluorescence microscopy
[3] = Cell cycle arrest in human HL60R cells assessed as accumulation at G2/M phase at 10 uM after 24 hrs by propidium iodide staining-based flow cytometry; type: functional; procedure, shortened: as §1
HL60R [4] = assay: Induction of apoptosis in human HL60R cells assessed as chromatin condensation at 10 uM after 48 hrs by […] staining-based fluorescence microscopy; type: functional, cell-based
Procedure, shortened: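 HL60R cells co-treated 48 h with 10 µM compound plus 10 µM DXR. Cytospun onto slides (150 g, 5 min), PBS-washed, fixed in 4% paraformaldehyde, permeabilized with 0.5% Triton X-100 for 5 min at 4 °C, stained with Hoechst 0,1 mg/mL. Nuclear morphology examined by fluorescence microscopy.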

[5] = target: T1, Multidrug resistance protein 1/Multidrug resistance associated protein 1 (Homo sapiens, UniProt P33527+P08183); assay: Inhibition of MDR1/MRP1 overexpressed in doxorubicin-resistant human HL60R cells assessed as DXR accumulation at 10 uM incubated for 2 hrs prior to DXR challenge measured after 2 hrs by fluorescence assay relative to control; type: cell-based
Procedure, shortened: (§2)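 HL60 and HL60R cells (2.5 × 10^5 cells/mL) preincubated 2 h with compound, then 2 h with 10 µM DXR. Washed twice in cold PBS, resuspended at 1 × 10^6 cells/mL. Anthracycline fluorescence read immediately by flow cytometry (excitation 488 nm, emission 600 nm, log scale). Mean ± SD, ≥3 independent experiments; one-way ANOVA versus HL60R.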

[6] = target: T2, ATP-dependent translocase ABCB1 (Homo sapiens, UniProt P08183); assay: Reversal of human MDR1-mediated drug efflux in mouse L5178 cells using rhodamine 123 as substrate assessed as fluorescence activity ratio at 40 uM incubated for 10 mins prior to substrate addition measured after 20 mins by FACScan flow cytometry relative to control; type: cell-based; details: l5178, 20 min
HL60R [7] = assay: Potentiation of doxorubicin-induced cytotoxicity in human HL60R cells assessed as restart of cell growth at 10 uM incubated for 2 hrs prior to doxorubicin challenge measured after 24 hrs by trypan blue staining-based haemocytometry relative to control; type: functional
Procedure, shortened: (§3)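 HL60R cells seeded at 1.5 × 10^5 cells/mL; after 24 h, exposed to compound (10 µM) for 2 h, then 10 µM DXR added. Viable cells counted by Trypan Blue exclusion in a Bürker haemocytometer at 24 and 48 h. Mean ± SD, at least three independent experiments.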

HL60R [8] = assay: Potentiation of doxorubicin-induced cytotoxicity in human HL60R cells assessed as impairment of cell growth at 10 uM incubated for 2 hrs prior to doxorubicin challenge measured up to 24 hrs by trypan blue staining-based haemocytometry; type: functional; procedure, shortened: as §3
[9] = target: T1, Multidrug resistance protein 1/Multidrug resistance associated protein 1; assay: Inhibition of MDR1/MRP1 overexpressed in doxorubicin-resistant human HL60R cells assessed as DXR accumulation at 0.4 uM incubated for 2 hrs prior to DXR challenge measured after 2 hrs by fluorescence assay relative to control; type: cell-based; procedure, shortened: as §2
[10] = target: T2, ATP-dependent translocase ABCB1; assay: Reversal of human MDR1-mediated drug efflux in mouse L5178 cells using rhodamine 123 as substrate assessed as fluorescence activity ratio at 4 uM incubated for 10 mins prior to substrate addition measured after 20 mins by FACScan flow cytometry relative to control; type: cell-based; details: l5178, 20 min
[11] = Cytotoxicity against human HL60R cells assessed as cell viability at 10 uM by MTT assay; type: cell-based
[12] = target: T1, Multidrug resistance protein 1/Multidrug resistance associated protein 1; assay: Activity at human MDR1/MRP1 overexpressed in doxorubicin-resistant human HL60R cells assessed as ATP consumption at 10 uM after 2 hrs by luminescence assay (reference value: 6350 +/- 303 RLU); type: cell-based
Procedure, shortened: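 HL60R cells at 2.5 × 10^5 cells/mL exposed to 10 µM compound (DMSO solution) for 2 h at 37 °C, 5% CO2; washed twice in cold PBS, resuspended at 1 × 10^6 cells/mL. 1 × 10^5 cells lysed in swab by 20 s agitation; ATP read by luciferase/d-luciferin bioluminescence on a luminometer.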

[13] = target: T2, ATP-dependent translocase ABCB1; assay: Reversal of human MDR1-mediated drug efflux in mouse L5178 cells using rhodamine 123 as substrate at 40 uM incubated for 10 mins prior to substrate addition by FACScan flow cytometry relative to verapamil; type: cell-based; details: l5178, 10 min
Procedure, shortened: (§4)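 L5178 MDR1-transfected and parental mouse lymphoma cells at 2 × 10^6/mL in serum-free McCoy's 5A. Preincubated with compound (0.4–40 µM) for 10 min at room temperature, then rhodamine-123 (5.2 µM final) added for 20 min at 37 °C; washed twice, resuspended in PBS, read by flow cytometry. Verapamil as positive control. R = (MDR treated/MDR control)/(parental treated/parental control).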

[14] = Cytotoxicity against human HL60 cells assessed as effect on cell cycle at 10 uM; type: cell-based; details: hl-60, 10 µM
[15] = Cytotoxicity against human HL60 cells assessed as cell viability at 10 uM by MTT assay; type: cell-based; details: hl-60, 10 µM
[16] = Cytotoxicity against human HL60R cells assessed as effect on cell cycle at 10 uM; type: cell-based
[17] = Lipophilicity, log P of the compound; type: physicochemical; details: octanol/water
HL60R [18] = assay: Potentiation of doxorubicin-induced cell cycle arrest in human HL60R cells assessed as accumulation at G2/M phase at 10 uM after 24 hrs by propidium iodide staining-based flow cytometry; type: functional; procedure, shortened: as §1
HL60R [19] = assay: Potentiation of doxorubicin-induced cell cycle arrest in human HL60R cells assessed as exit from mitosis at 10 uM after 48 hrs by propidium iodide staining-based flow cytometry; type: functional; procedure, shortened: as §1
HL60R [20] = assay: Potentiation of doxorubicin-induced cell cycle arrest in human HL60R cells assessed as accumulation at G0/G1 phase at 10 uM after 24 hrs by propidium iodide staining-based flow cytometry; type: functional; procedure, shortened: as §1
[21] = target: T2, ATP-dependent translocase ABCB1; assay: Reversal of human MDR1-mediated drug efflux in mouse L5178 cells using rhodamine 123 as substrate assessed as fluorescence activity ratio at 0.4 uM incubated for 10 mins prior to substrate addition measured after 20 mins by FACScan flow cytometry relative to control; type: cell-based; details: l5178, 20 min; procedure, shortened: as §4
[22] = target: T2, ATP-dependent translocase ABCB1; assay: Reversal of human MDR1-mediated drug efflux in mouse L5178 cells using rhodamine 123 as substrate assessed as fluorescence activity ratio at 0.8 uM incubated for 10 mins prior to substrate addition measured after 20 mins by FACScan flow cytometry relative to control; type: cell-based; details: l5178, 20 min; procedure, shortened: as §4
HL60R [23] = assay: Potentiation of doxorubicin-induced cytotoxicity in human HL60R cells at 10 uM incubated for 2 hrs prior to doxorubicin challenge measured after 24 to 48 hrs by trypan blue staining-based haemocytometry; type: functional, cell-based; procedure, shortened: as §3
HL60R [24] = assay: Potentiation of doxorubicin-induced cytotoxicity in human HL60R cells at 10 uM incubated for 2 hrs prior to doxorubicin challenge measured after 24 hrs by trypan blue staining-based haemocytometry; type: functional, cell-based; procedure, shortened: as §3

T2 sequence (P08183 whole entry): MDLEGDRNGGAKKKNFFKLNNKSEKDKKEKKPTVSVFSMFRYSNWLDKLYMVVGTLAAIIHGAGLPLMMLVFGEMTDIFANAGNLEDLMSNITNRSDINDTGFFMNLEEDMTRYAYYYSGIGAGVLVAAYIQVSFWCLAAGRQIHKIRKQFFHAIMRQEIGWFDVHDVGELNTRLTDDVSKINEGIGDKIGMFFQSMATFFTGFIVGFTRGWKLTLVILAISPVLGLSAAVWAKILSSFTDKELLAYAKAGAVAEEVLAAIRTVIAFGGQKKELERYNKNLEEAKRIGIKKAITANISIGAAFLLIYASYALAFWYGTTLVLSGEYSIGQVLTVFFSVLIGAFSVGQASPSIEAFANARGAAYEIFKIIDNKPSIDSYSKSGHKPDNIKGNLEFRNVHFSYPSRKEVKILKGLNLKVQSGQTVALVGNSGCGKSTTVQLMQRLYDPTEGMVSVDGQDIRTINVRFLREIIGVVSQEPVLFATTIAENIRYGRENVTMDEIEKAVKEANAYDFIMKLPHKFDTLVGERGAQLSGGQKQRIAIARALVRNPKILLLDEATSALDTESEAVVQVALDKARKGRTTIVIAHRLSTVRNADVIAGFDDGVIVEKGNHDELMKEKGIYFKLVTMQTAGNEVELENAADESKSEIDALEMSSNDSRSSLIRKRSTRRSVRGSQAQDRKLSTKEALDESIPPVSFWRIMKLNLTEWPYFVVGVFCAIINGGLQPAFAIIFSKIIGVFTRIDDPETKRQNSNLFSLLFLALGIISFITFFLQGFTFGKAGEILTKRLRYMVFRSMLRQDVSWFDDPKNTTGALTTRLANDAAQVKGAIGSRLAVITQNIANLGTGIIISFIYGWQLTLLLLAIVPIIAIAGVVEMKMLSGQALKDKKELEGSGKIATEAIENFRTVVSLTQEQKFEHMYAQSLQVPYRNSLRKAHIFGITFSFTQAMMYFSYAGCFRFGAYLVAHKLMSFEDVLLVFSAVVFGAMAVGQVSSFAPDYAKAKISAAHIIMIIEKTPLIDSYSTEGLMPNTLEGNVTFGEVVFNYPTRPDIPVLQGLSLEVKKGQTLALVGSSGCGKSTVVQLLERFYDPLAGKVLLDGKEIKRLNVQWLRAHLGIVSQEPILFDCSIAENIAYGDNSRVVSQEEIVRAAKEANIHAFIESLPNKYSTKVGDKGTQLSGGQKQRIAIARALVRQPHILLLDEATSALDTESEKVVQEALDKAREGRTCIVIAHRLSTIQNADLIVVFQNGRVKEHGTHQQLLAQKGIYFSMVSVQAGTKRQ

SMILES	inhibition (INH) [5]	Ratio [6]	inhibition (INH) [9]	Ratio [10]	Activity [11]	RLU [12]	Activity [14]	Activity [15]	Activity [16]	logP [17]	Activity (HL60R [18])	Activity (HL60R [20])	Activity (HL60R [23])	also measured
COc1cccc2c1C(=O)c1c(O)c3c(c(O)c1C2=O)C[C@@](O)(C(=O)CO)C[C@@H]3O[C@H]1C[C@H](N)[C@H](O)[C@H](C)O1														Activity [1]: inactive; Activity (HL60R [2]): Active; Activity [3]: Active; Activity (HL60R [4]): Active
C#CCN1C(=O)[C@@H]2[C@H]3c4ccccc4[C@H](c4ccccc43)[C@@H]2C1=O	Not Active													
O=C1[C@@H]2[C@H]3c4ccccc4[C@H](c4ccccc43)[C@@H]2C(=O)N1CC#CCN1CCN(c2ccccc2)CC1	Not Active	11.52	Not Active	7.56	Non-toxic	3650	Non-toxic	Non-toxic	Non-toxic	2.54	Active			Activity (HL60R [7]): inactive; Activity (HL60R [8]): Active; Ratio [13]: 2; Activity (HL60R [19]): inactive
O=C1[C@@H]2[C@H]3c4ccccc4[C@H](c4ccccc43)[C@@H]2C(=O)N1CC#CCN1CCN(Cc2ccccc2)CC1	Active	85.46	Not Active	54.832	Non-toxic	3957	Non-toxic	Non-toxic	Non-toxic	2.54		Active	Active	Ratio [21]: 2.62; Ratio [13]: 15; Ratio [22]: 7.76
O=C1[C@@H]2[C@H]3c4ccccc4[C@H](c4ccccc43)[C@@H]2C(=O)N1CC#CCN1CCC(n2c(=O)[nH]c3ccccc32)CC1	Not Active	44.6	Not Active	6.39	Non-toxic	4363	Non-toxic	Non-toxic	Non-toxic	2.54	Active			Activity (HL60R [24]): Active
COc1ccc(CCN(C)CC#CCN2C(=O)[C@@H]3[C@H]4c5ccccc5[C@H](c5ccccc54)[C@@H]3C2=O)cc1OC			Not Active		Toxic	2612	Toxic	Toxic	Toxic			Active	Active	
O=C1[C@@H]2[C@H]3c4ccccc4[C@H](c4ccccc43)[C@@H]2C(=O)N1CC#CCN1CCN(C(c2ccc(F)cc2)c2ccc(F)cc2)CC1	Active	33.38	Not Active	28.27	Non-toxic	4276	Non-toxic	Non-toxic	Non-toxic	6.3		Active	Active	Ratio [21]: 5.19; Ratio [22]: 8.22
CN1CCN(CC#CCN2C(=O)[C@@H]3[C@H]4c5ccccc5[C@H](c5ccccc54)[C@@H]3C2=O)CC1	Not Active	64.74	Not Active	9.59	Non-toxic	3429	Non-toxic	Non-toxic	Non-toxic	2.54	Active			Activity (HL60R [7]): inactive; Activity (HL60R [8]): Active; Activity (HL60R [19]): inactive
